In brackets after ≈: the same amount, converted by molar mass.
Tests used:
Format in all cases: functional
Enterococcus faecalis [1] = test: Antibacterial activity against Enterococcus faecalis 14-2 after 18 to 24 hrs
Outline: (§1)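 MIC by standard NCCLS reference procedure (M100-S11); lowest concentration of compound inhibiting visible bacterial growth after incubation at 35 °C for 18–24 h, read as complete inhibition of growth. Ciprofloxacin, levofloxacin and moxifloxacin run alongside as reference agents.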

Enterococcus faecium [2] = test: Antibacterial activity against Enterococcus faecium 14-1 after 18 to 24 hrs; outline: as §1
Enterococcus faecium [3] = test: Antibacterial activity against Enterococcus faecium 14-2 after 18 to 24 hrs; outline: as §1
Enterococcus faecium [4] = test: Antibacterial activity against Enterococcus faecium 14-5 after 18 to 24 hrs; outline: as §1
Enterococcus faecium [5] = test: Antibacterial activity against Enterococcus faecium 14-6 after 18 to 24 hrs; outline: as §1
[6] = tested on: Mycobacterium tuberculosis; test: Antimycobacterial activity against Mycobacterium tuberculosis H37Rv ATCC 27294 by alamar blue assay
Outline: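 Microplate Alamar Blue Assay; MIC is the lowest concentration giving ≥90% reduction in fluorescence relative to the mean of replicate bacterium-only controls. MDR strain 6133 is resistant to isoniazid and rifampicin.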

Escherichia coli [7] = test: Antibacterial activity against Escherichia coli ATCC 25922 after 18 to 24 hrs; outline: as §1
Escherichia coli [8] = test: Antibacterial activity against ESBL-positive Escherichia coli 14-1 after 18 to 24 hrs; outline: as §1
Escherichia coli [9] = test: Antibacterial activity against ESBL-positive Escherichia coli 14-2 after 18 to 24 hrs; outline: as §1
Escherichia coli [10] = test: Antibacterial activity against Escherichia coli 14-1 after 18 to 24 hrs; outline: as §1
Escherichia coli [11] = test: Antibacterial activity against Escherichia coli 14-2 after 18 to 24 hrs; outline: as §1
Klebsiella pneumoniae [12] = test: Antibacterial activity against ESBL-positive Klebsiella pneumoniae 14-17 after 18 to 24 hrs; outline: as §1
Klebsiella pneumoniae [13] = test: Antibacterial activity against ESBL-positive Klebsiella pneumoniae 14-18 after 18 to 24 hrs; outline: as §1
Klebsiella pneumoniae [14] = test: Antibacterial activity against ESBL-positive Klebsiella pneumoniae 14-19 after 18 to 24 hrs; outline: as §1
Klebsiella pneumoniae [15] = test: Antibacterial activity against Klebsiella pneumoniae 14-1 after 18 to 24 hrs; outline: as §1
Klebsiella pneumoniae [16] = test: Antibacterial activity against Klebsiella pneumoniae 14-2 after 18 to 24 hrs; outline: as §1
Klebsiella pneumoniae [17] = test: Antibacterial activity against Klebsiella pneumoniae 14-3 after 18 to 24 hrs; outline: as §1
Klebsiella pneumoniae [18] = test: Antibacterial activity against Klebsiella pneumoniae 14-4 after 18 to 24 hrs; outline: as §1
Pseudomonas aeruginosa [19] = test: Antibacterial activity against Pseudomonas aeruginosa ATCC 27853 after 18 to 24 hrs; outline: as §1
Pseudomonas aeruginosa [20] = test: Antibacterial activity against Pseudomonas aeruginosa 14-9 after 18 to 24 hrs; outline: as §1
Pseudomonas aeruginosa [21] = test: Antibacterial activity against Pseudomonas aeruginosa 14-14 after 18 to 24 hrs; outline: as §1
Pseudomonas aeruginosa [22] = test: Antibacterial activity against Pseudomonas aeruginosa 14-15 after 18 to 24 hrs; outline: as §1
Pseudomonas aeruginosa [23] = test: Antibacterial activity against Pseudomonas aeruginosa 14-16 after 18 to 24 hrs; outline: as §1
Pseudomonas aeruginosa [24] = test: Antibacterial activity against Pseudomonas aeruginosa 14-19 after 18 to 24 hrs; outline: as §1
Staphylococcus aureus [25] = test: Antibacterial activity against Staphylococcus aureus CMCC 26003 after 18 to 24 hrs; outline: as §1
Staphylococcus aureus [26] = test: Antibacterial activity against methicillin-sensitive Staphylococcus aureus 14-1 after 18 to 24 hrs; outline: as §1
Staphylococcus aureus [27] = test: Antibacterial activity against methicillin-sensitive Staphylococcus aureus 14-2 after 18 to 24 hrs; outline: as §1
Staphylococcus aureus [28] = test: Antibacterial activity against methicillin-sensitive Staphylococcus aureus 14-3 after 18 to 24 hrs; outline: as §1
Staphylococcus aureus [29] = test: Antibacterial activity against methicillin-sensitive Staphylococcus aureus 14-4 after 18 to 24 hrs; outline: as §1
Staphylococcus aureus [30] = test: Antibacterial activity against methicillin-resistant Staphylococcus aureus 14-4 after 18 to 24 hrs
Staphylococcus aureus [31] = test: Antibacterial activity against methicillin-resistant Staphylococcus aureus 14-5 after 18 to 24 hrs
[32] = tested on: Staphylococcus epidermidis; test: Antibacterial activity against methicillin-sensitive Staphylococcus epidermidis 14-2 after 18 to 24 hrs; outline: as §1
[33] = tested on: Staphylococcus epidermidis; test: Antibacterial activity against methicillin-resistant Staphylococcus epidermidis 14-21 after 18 to 24 hrs
[34] = tested on: Staphylococcus epidermidis; test: Antibacterial activity against methicillin-resistant Staphylococcus epidermidis 14-22 after 18 to 24 hrs
[35] = tested on: Staphylococcus epidermidis; test: Antibacterial activity against methicillin-resistant Staphylococcus epidermidis 14-37 after 18 to 24 hrs
[36] = tested on: Staphylococcus epidermidis; test: Antibacterial activity against methicillin-resistant Staphylococcus epidermidis 14-39 after 18 to 24 hrs
Streptococcus pneumoniae = test: Antibacterial activity against Streptococcus pneumoniae ATCC 19615 after 18 to 24 hrs; outline: as §1
Enterococcus faecalis [37] = test: Antibacterial activity against Enterococcus faecalis 14-1 after 18 to 24 hrs; outline: as §1

SMILES | MIC (Enterococcus faecalis [1]) | MIC (Enterococcus faecium [2]) | MIC (Enterococcus faecium [3]) | MIC (Enterococcus faecium [4]) | MIC (Enterococcus faecium [5]) | MIC90 [6] | MIC (Escherichia coli [7]) | MIC (Escherichia coli [8]) | MIC (Escherichia coli [9]) | MIC (Escherichia coli [10]) | MIC (Escherichia coli [11]) | MIC (Klebsiella pneumoniae [12]) | MIC (Klebsiella pneumoniae [13]) | MIC (Klebsiella pneumoniae [14]) | MIC (Klebsiella pneumoniae [15]) | MIC (Klebsiella pneumoniae [16]) | MIC (Klebsiella pneumoniae [17]) | MIC (Klebsiella pneumoniae [18]) | MIC (Pseudomonas aeruginosa [19]) | MIC (Pseudomonas aeruginosa [20]) | further results
COc1cccc(CO/N=C2\CN(c3nc4c(cc3F)c(=O)c(C(=O)O)cn4[C@@H]3C[C@@H]3F)CC2CN)c1OC (stereo partly specified) | 0.015 µg/mL (≈ 0.0276 µM) | 1 µg/mL (≈ 1.84 µM) | 1 µg/mL (≈ 1.84 µM) | 4 µg/mL (≈ 7.36 µM) | 16 µg/mL (≈ 29.4 µM) | 0.376 µg/mL (≈ 0.692 µM) | 0.03 µg/mL (≈ 0.0552 µM) | 32 µg/mL (≈ 58.9 µM) | 128 µg/mL (≈ 235 µM) | 2 µg/mL (≈ 3.68 µM) | 128 µg/mL (≈ 235 µM) | 128 µg/mL (≈ 235 µM) | 16 µg/mL (≈ 29.4 µM) | 128 µg/mL (≈ 235 µM) | 128 µg/mL (≈ 235 µM) | 128 µg/mL (≈ 235 µM) | 64 µg/mL (≈ 118 µM) | 128 µg/mL (≈ 235 µM) | 2 µg/mL (≈ 3.68 µM) | 8 µg/mL (≈ 14.7 µM) | MIC (Pseudomonas aeruginosa [21]): 16 µg/mL (≈ 29.4 µM); MIC (Pseudomonas aeruginosa [22]): 16 µg/mL (≈ 29.4 µM); MIC (Pseudomonas aeruginosa [23]): 16 µg/mL (≈ 29.4 µM); MIC (Pseudomonas aeruginosa [24]): 16 µg/mL (≈ 29.4 µM); MIC (Staphylococcus aureus [25]): < 0.008 µg/mL; MIC (Staphylococcus aureus [26]): 4 µg/mL (≈ 7.36 µM); MIC (Staphylococcus aureus [27]): < 0.008 µg/mL; MIC (Staphylococcus aureus [28]): < 0.008 µg/mL; MIC (Staphylococcus aureus [29]): 0.015 µg/mL (≈ 0.0276 µM); MIC (Staphylococcus aureus [30]): 16 µg/mL (≈ 29.4 µM); MIC (Staphylococcus aureus [31]): 2 µg/mL (≈ 3.68 µM); MIC [32]: 32 µg/mL (≈ 58.9 µM); MIC [33]: 2 µg/mL (≈ 3.68 µM); MIC [34]: 1 µg/mL (≈ 1.84 µM); MIC [35]: 16 µg/mL (≈ 29.4 µM); MIC [36]: 16 µg/mL (≈ 29.4 µM); MIC (Streptococcus pneumoniae): 0.03 µg/mL (≈ 0.0552 µM); MIC (Enterococcus faecalis [37]): 64 µg/mL (≈ 118 µM)
NCC1CN(c2nc3c(cc2F)c(=O)c(C(=O)O)cn3[C@@H]2C[C@@H]2F)C/C1=N\OCc1ccc([N+](=O)[O-])cc1 (stereo partly specified) | 0.25 µg/mL (≈ 0.473 µM) | 4 µg/mL (≈ 7.57 µM) | 4 µg/mL (≈ 7.57 µM) | 8 µg/mL (≈ 15.1 µM) | 4 µg/mL (≈ 7.57 µM) | 0.467 µg/mL (≈ 0.884 µM) | 0.25 µg/mL (≈ 0.473 µM) | 4 µg/mL (≈ 7.57 µM) | > 128 µg/mL | 128 µg/mL (≈ 242 µM) | 128 µg/mL (≈ 242 µM) | 8 µg/mL (≈ 15.1 µM) | 16 µg/mL (≈ 30.3 µM) | 128 µg/mL (≈ 242 µM) | 128 µg/mL (≈ 242 µM) | 128 µg/mL (≈ 242 µM) | 128 µg/mL (≈ 242 µM) | 128 µg/mL (≈ 242 µM) | 4 µg/mL (≈ 7.57 µM) | 4 µg/mL (≈ 7.57 µM) | MIC (Pseudomonas aeruginosa [21]): 16 µg/mL (≈ 30.3 µM); MIC (Pseudomonas aeruginosa [22]): 16 µg/mL (≈ 30.3 µM); MIC (Pseudomonas aeruginosa [23]): 16 µg/mL (≈ 30.3 µM); MIC (Pseudomonas aeruginosa [24]): 16 µg/mL (≈ 30.3 µM); MIC (Staphylococcus aureus [25]): 0.015 µg/mL (≈ 0.0284 µM); MIC (Staphylococcus aureus [26]): 4 µg/mL (≈ 7.57 µM); MIC (Staphylococcus aureus [27]): 0.06 µg/mL (≈ 0.114 µM); MIC (Staphylococcus aureus [28]): 0.03 µg/mL (≈ 0.0568 µM); MIC (Staphylococcus aureus [29]): 0.125 µg/mL (≈ 0.237 µM); MIC (Staphylococcus aureus [30]): 128 µg/mL (≈ 242 µM); MIC (Staphylococcus aureus [31]): 4 µg/mL (≈ 7.57 µM); MIC [32]: 128 µg/mL (≈ 242 µM); MIC [33]: 16 µg/mL (≈ 30.3 µM); MIC [34]: 8 µg/mL (≈ 15.1 µM); MIC [35]: 4 µg/mL (≈ 7.57 µM); MIC [36]: 8 µg/mL (≈ 15.1 µM); MIC (Streptococcus pneumoniae): 0.015 µg/mL (≈ 0.0284 µM); MIC (Enterococcus faecalis [37]): 64 µg/mL (≈ 121 µM)

Source: ChEMBL document CHEMBL3632558, “Synthesis, antimycobacterial and antibacterial activity of l-[(1R,2S)-2-fluorocyclopropyl]naphthyridone derivatives containing an oxime-functionalized pyrrolidine moiety” (2015)
